Screens from PubChem BioAssay.
The list is not random: actives were taken first. Their share in the collection is about 1.3%.
CRFBP-R2 block: antagonists of CRF-binding protein/CRF-R2 receptor complex. inhibition, % at 11.8 µM. HEK293 CRF-R2/CRF-BP, CRF-induced calcium fluorescence. 350,000 tested, 0.59% active;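 active = inhibition of the ligand-induced calcium signal above about 50% at the single tested concentration, limit read from the data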
DDE Tn6 FP inh: disrupts Tn6 cyclic peptide binding to fibrin D-Dimer-E complex; 370,000 tested, 0.21% active; Fibrin DD(E) TRITC-Tn6 fluorescence polarization displacement; inhibition, % at 8.3 µM; AID 720509; P02675;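 active = inhibition above a per-campaign cutoff: mean of compounds within control limits plus 3 SD, cut at about 15% in these data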;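 note: 0% = median of all compound wells on the plate and 100% = blocking peptide control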
Target sequence (P02675 whole entry, looked up): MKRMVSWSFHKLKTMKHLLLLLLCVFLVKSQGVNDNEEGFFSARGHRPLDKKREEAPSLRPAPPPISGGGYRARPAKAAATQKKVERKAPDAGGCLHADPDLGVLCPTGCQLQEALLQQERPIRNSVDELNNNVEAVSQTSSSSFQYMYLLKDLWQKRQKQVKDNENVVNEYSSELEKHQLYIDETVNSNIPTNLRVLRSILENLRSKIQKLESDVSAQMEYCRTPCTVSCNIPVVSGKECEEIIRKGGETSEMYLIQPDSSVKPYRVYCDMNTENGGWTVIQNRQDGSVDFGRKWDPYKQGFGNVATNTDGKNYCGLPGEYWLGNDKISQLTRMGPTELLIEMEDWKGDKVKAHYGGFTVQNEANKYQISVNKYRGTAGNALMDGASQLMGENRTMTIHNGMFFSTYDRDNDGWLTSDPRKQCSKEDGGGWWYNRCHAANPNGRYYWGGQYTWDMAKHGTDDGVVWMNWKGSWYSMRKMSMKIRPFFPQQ
DDE Tn7 FP inh: inhibitors of Tn7 peptide binding to human fibrin DD(E); P02675; FP displacement of FITC-Tn7 peptide from fibrin DD(E); 0% = median of compound wells per plate; inhibition, % at 8.3 µM; 370,000 tested, 0.13% active; AID 720508;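 active = inhibition above the mean of compounds falling within the control limits plus 3 SD of them, cut at about 14% in these data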;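 note: 0% = plate median of compound wells and 100% = 10 µM Aha-Tn7 peptide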
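assay system = human clot-derived fibrin DD(E) complex | quantity = Fibrin-DD(E) at 2 µM final | timing = 10 min preincubation, 3 h with tracer, room temperature | signal = fluorescence polarization | measure = percent inhibition | benchmarks = high control wells with 10 µM unlabelled Aha-Tn7 peptide (full inhibition) | replicates = singlicate testing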
CRFR2-BP ag: CRF-BP/CRF-R2 complex agonism; HEK293 CRF-R2/CRF-BP, calcium dye fluorescence (FLIPR); percent of saturating CRF peptide response; activation, % at 13.2 µM; 350,000 tested, 0.46% active;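 active = activation of at least 50%, plus an integration ratio under a set limit after plate pattern correction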;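 note: plate controls were neutral control wells without compound for no effect and CRF at EC100 for full effect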
Numbers without * were called inactive.

What do the screens show for `Cc1ccccc1N1CCN(C(=O)CCn2nnc3ccccc32)CC1`?
DDE Tn6 FP inh: 7; DDE Tn7 FP inh: -1

What do the screens show for `CCc1ccccc1N=Cc1c(C)c(C#N)c2[nH]c3ccccc3n2c1=O`?
CRFBP-R2 block: -134; DDE Tn6 FP inh: 0; DDE Tn7 FP inh: -1; CRFR2-BP ag: 165*

Results for N#Cc1ccsc1NC(=O)c1cccc([N+](=O)[O-])c1 ?
CRFBP-R2 block: 63*; DDE Tn6 FP inh: 0; DDE Tn7 FP inh: -5; CRFR2-BP ag: 66*

What do the screens show for `O=C(Nc1ccc(Oc2cccnc2)nc1)c1ccc(C(F)(F)F)cc1`?
CRFBP-R2 block: 55*; DDE Tn6 FP inh: 7; DDE Tn7 FP inh: -2; CRFR2-BP ag: 4

What do the screens show for `O=C(Nc1ccccc1[N+](=O)[O-])NC1CCCCN(Cc2ccc(Cl)cc2)C1=O` (stereo not given)?
DDE Tn6 FP inh: -1; DDE Tn7 FP inh: 1

Results for O=C(NC(Nc1ncc(S(=O)(=O)c2ccc([N+](=O)[O-])cc2)s1)(C(F)(F)F)C(F)(F)F)c1ccc(Cl)cc1 ?
CRFBP-R2 block: 62*; DDE Tn6 FP inh: 3; DDE Tn7 FP inh: -3; CRFR2-BP ag: 34

What do the screens show for `CCOC(=O)[C@@]12CCC3=C1N(CCC3)C(=O)[C@H](CC(=O)NCc1cccc(C(F)(F)F)c1)C2`?
DDE Tn6 FP inh: -5; DDE Tn7 FP inh: 11

What do the screens show for `COC(=O)[C@]12C[C@H](CC(=O)N3CCSCC3)C(=O)N(Cc3ccco3)C1=C[C@H](C1CCCC1)O[C@@H]2C`?
DDE Tn6 FP inh: -6; DDE Tn7 FP inh: -2

What do the screens show for `CCn1c(Cc2cccs2)nnc1SCC(=O)Nc1ccc(OCc2ccccc2)cc1`?
DDE Tn6 FP inh: 0; DDE Tn7 FP inh: 4

What do the screens show for `N#C/C(=C\c1coc2ccc(O)cc2c1=O)C(=O)Nc1nc2ccccc2s1`?
CRFBP-R2 block: -185; DDE Tn6 FP inh: -7; DDE Tn7 FP inh: -2; CRFR2-BP ag: 235*

What do the screens show for `CCC(CC)C1C(C#N)=C(N)SC(N)=C1C#N`?
CRFBP-R2 block: 29; DDE Tn6 FP inh: 3; DDE Tn7 FP inh: 6; CRFR2-BP ag: 2

Results for CCC[C@H]1[C@@H](OC(=O)NCc2ccc(OC)c(OC)c2)CC[C@@]23CCCN2C(=O)CCC[C@@H]13 ?
DDE Tn6 FP inh: -2; DDE Tn7 FP inh: -4

Results for N#Cc1ccc(CC(=O)c2ccccc2)[nH]c1=O ?
CRFBP-R2 block: -76; DDE Tn6 FP inh: 17*; DDE Tn7 FP inh: -2; CRFR2-BP ag: 58*

How did S=C(NC1CCCCC1)N1CCOCCOCCN(C(=S)NC2CCCCC2)CCOCCOCC1 do in these assays?
CRFBP-R2 block: 115*; DDE Tn6 FP inh: -1; DDE Tn7 FP inh: -1; CRFR2-BP ag: 3

How did O=[N+]([O-])c1cccc(-c2cn3nc(-c4ccccc4)c(-c4ccccc4)nc3n2)c1 do in these assays?
CRFBP-R2 block: -14; DDE Tn6 FP inh: 2; DDE Tn7 FP inh: 0; CRFR2-BP ag: 14

What do the screens show for `Cc1cccn2c(/C=N/OCc3cccc(F)c3)c(-c3ccc(Cl)cc3)nc12`?
CRFBP-R2 block: 95*; DDE Tn6 FP inh: -4; DDE Tn7 FP inh: -2; CRFR2-BP ag: -3

How did CCOc1ccccc1NC(=O)CCc1nnc2ccc(N3CCC(C)CC3)nn12 do in these assays?
CRFBP-R2 block: 69*; DDE Tn6 FP inh: 5; DDE Tn7 FP inh: -2; CRFR2-BP ag: 0

How did COCCn1c(SCC(=O)Nc2cc(C)cc(C)c2)nc2ccccc2c1=O do in these assays?
CRFBP-R2 block: -3; DDE Tn6 FP inh: -1; DDE Tn7 FP inh: -6; CRFR2-BP ag: -3

Results for Nc1[nH]c(C(=O)c2ccccc2)c(-c2cc(F)ccc2Br)c1C(=O)NCCc1c[nH]c2ccccc12 ?
DDE Tn6 FP inh: -6; DDE Tn7 FP inh: 8

How did COc1ccccc1NS(=O)(=O)c1cc(C(=O)N2CCCCCCC2)ccc1C do in these assays?
CRFBP-R2 block: -1; DDE Tn6 FP inh: 1; DDE Tn7 FP inh: 6; CRFR2-BP ag: 0

What do the screens show for `O=C(NC1CCCCN(Cc2cccc(Cl)c2)C1=O)c1cccc(F)c1` (stereo not given)?
DDE Tn6 FP inh: -6; DDE Tn7 FP inh: 5

Results for COc1cc(C(=O)O)c2ccccc2n1 ?
CRFBP-R2 block: 65*; DDE Tn6 FP inh: 0; DDE Tn7 FP inh: 0; CRFR2-BP ag: -1

What do the screens show for `CCN(CC)C(=O)[C@H]1CC(CC(=O)NC/C=C(\C)CCC=C(C)C)C(=O)N2CCc3c([nH]c4ccccc34)[C@]12C` (stereo not given in full)?
CRFBP-R2 block: 49; DDE Tn6 FP inh: -5; DDE Tn7 FP inh: 4; CRFR2-BP ag: 5

What do the screens show for `CCCCN(C1CCS(=O)(=O)C1)S(=O)(=O)c1ccc(OC)c(OC)c1` (stereo not given)?
CRFBP-R2 block: -17; DDE Tn6 FP inh: -9; DDE Tn7 FP inh: -2; CRFR2-BP ag: 0

What do the screens show for `Cc1cc(C)n2nc(CC(=O)NNC(=O)c3ccccc3Cl)nc2n1`?
CRFBP-R2 block: 103*; DDE Tn6 FP inh: 1; DDE Tn7 FP inh: -2; CRFR2-BP ag: 1

Results for CCc1c(C)nc2ncnn2c1NCc1cccs1 ?
CRFBP-R2 block: 7; DDE Tn6 FP inh: -2; DDE Tn7 FP inh: -4; CRFR2-BP ag: 0

Results for Clc1ccc(CSc2nnc(-c3c[nH]c4ccccc34)o2)cc1 ?
CRFBP-R2 block: 3; DDE Tn6 FP inh: -1; DDE Tn7 FP inh: 4; CRFR2-BP ag: 3

Results for CCOC(=O)CSC1=C(C#N)C(c2ccc(Cl)cc2)C(C(=O)OC)C(=O)N1 (stereo not given) ?
CRFBP-R2 block: 53*; DDE Tn6 FP inh: -2; DDE Tn7 FP inh: 6; CRFR2-BP ag: -3

What do the screens show for `CCOC(=O)/C(=C/C=C1\Sc2cc(OCC)c(OCC)cc2N1CC)C(C)=O`?
CRFBP-R2 block: -320; DDE Tn6 FP inh: 5; DDE Tn7 FP inh: -30; CRFR2-BP ag: 279*

What do the screens show for `CC[n+]1c(/C=C/c2c[nH]c3ccccc23)ccc2cc(C)ccc21`?
CRFBP-R2 block: -303; DDE Tn6 FP inh: -11; DDE Tn7 FP inh: -72; CRFR2-BP ag: 271*

How did O=C(Nc1ccc(C(=O)O)cc1)Nc1ccc([N+](=O)[O-])cc1 do in these assays?
CRFBP-R2 block: 4; DDE Tn6 FP inh: 2; DDE Tn7 FP inh: 13; CRFR2-BP ag: 0

Results for CC1=[N+]([O-])C(C)(C)N(O)C1(C)C ?
CRFBP-R2 block: -143; DDE Tn6 FP inh: 0; DDE Tn7 FP inh: 1; CRFR2-BP ag: 152*

What do the screens show for `O=c1[nH]c(Nc2ccccc2)cc2ccccc12`?
CRFBP-R2 block: -43; DDE Tn6 FP inh: 0; DDE Tn7 FP inh: 1; CRFR2-BP ag: 63*

What do the screens show for `C/C(=C\C=C(C#N)C#N)c1cc(C#N)c(N)o1`?
CRFBP-R2 block: -50; DDE Tn6 FP inh: -9; DDE Tn7 FP inh: -14; CRFR2-BP ag: 64*

What do the screens show for `Cc1n[nH]c(C)c1S(=O)(=O)NCCc1c[nH]c2ccccc12`?
DDE Tn6 FP inh: 2; DDE Tn7 FP inh: 2
